The results in this text go back to ChEMBL document CHEMBL3351240, “Antinociceptive properties of physalins from Physalis angulata” (J Nat Prod, 2014).

Data set [1] concerns Mus musculus. The data set can be described thus: CNS toxicity in Swiss Webster mouse assessed as reduction in motor performance at 10 mg/kg, ip after 40 mins by rotarod test. The class given is organism-based. Set-up: dose 10 mg/kg, route intraperitoneal. Particulars: in vivo. The gist of the method:
(§1)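 Rota-rod test: 3 cm bar at 8 rpm; mice pre-selected 24 h earlier by remaining on bar for two consecutive 120 s periods; placed on rod 40 min after ip dosing; time on bar recorded up to 120 s; n = 6; one-way ANOVA with Tukey.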
On the technique in general: In the rotarod test animals must keep their balance on a rotating rod.

The subject of data set [2] is Mus musculus. The data set is described as follows: CNS toxicity in Swiss Webster mouse assessed as reduction in motor performance at 10 mg/kg, ip after 40 mins by open field test. Also noted: dose 10 mg/kg, route intraperitoneal. Particulars: in vivo. The class given is organism-based. An outline of the steps: (§2)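 Open-field test 40 min after ip dosing: mice placed singly in 40 × 60 × 50 cm box with 12 floor squares; squares crossed with all four paws counted over 3 min; n = 6; one-way ANOVA with Tukey.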

In data set [3] the test system is Mus musculus. The data set is described as follows: Antinociceptive activity in Swiss Webster mouse assessed as increase in reaction time at 5 mg/kg, ip measured after 3 hrs by tail flick test. The data set is classed as functional, organism-based. Also noted: dose 5 mg/kg. The gist of the method:
(§3)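 Mice habituated to restraint cylinder 20 min/day for 5 days; distal 2 cm of tail immersed in 48 ± 0.5 °C water; tail withdrawal latency measured before and after ip dosing (5% DMSO/saline vehicle); 10 s cutoff; n = 6; two-way ANOVA with Bonferroni.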

Data set [4] concerns Mus musculus. The data set can be described thus: Antinociceptive activity in Swiss Webster mouse assessed as increase in latency time at 5 mg/kg, ip measured after 1 hr by hot plate test. The class given is functional, organism-based. Set-up: dose 5 mg/kg. The gist of the method:
(§4)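 Hot plate held at 55 ± 1 °C; male Swiss Webster mice; reaction time to hind paw licking or jumping recorded before and after ip dosing (vehicle 5% DMSO in saline); data as difference from baseline; 10 s cutoff; n = 6; two-way ANOVA with Bonferroni.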
(Thermal pain tests record how soon the animal reacts.)

Data set [5] deals with Mus musculus. The data set is described as follows: Antinociceptive activity in Swiss Webster mouse assessed as inhibition of formalin-induced early phase pain response at 5 mg/kg, ip dosed 40 mins before formalin injection. The class given is functional, organism-based. Set-up: dose 5 mg/kg. The gist of the method:
(§5)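 Mice acclimated 30 min in chamber, dosed ip 40 min before sc injection of 20 μL 2.5% formalin into dorsal hind paw; licking time of injected paw scored 0−10 min (early phase) and 10−30 min (late phase); n = 7−10; ANOVA with Tukey.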

In data set [6] the test system is Mus musculus. The data set is described as follows: Antinociceptive activity in Swiss Webster mouse assessed as inhibition of formalin-induced late phase pain response at 5 mg/kg, ip dosed 40 mins before formalin injection. Set-up: dose 5 mg/kg. The class given is functional, organism-based. An outline of the steps: as §5
For data set [7], the system named is Mus musculus. The data set is described as follows: Antinociceptive activity in Swiss Webster mouse assessed as increase in reaction time at 100 mg/kg, ip measured after 3 hrs by tail flick test. The class given is functional, organism-based. Set-up: dose 100 mg/kg. An outline of the steps: as §3
For data set [8], the system named is Mus musculus. The data set can be described thus: CNS toxicity in Swiss Webster mouse assessed as effect on motor performance at 100 mg/kg, ip after 40 mins by rotarod test. The data set is classed as organism-based. Set-up: dose 100 mg/kg, route intraperitoneal. To be noted: in vivo. An outline of the steps:
as §1

For data set [9], the system named is Mus musculus. The data set can be described thus: Reduction in IL1-beta level in Swiss Webster mouse 100 mg/kg, ip dosed 40 mins before CFA injection and measured 3 hrs post CFA stimulus by ELISA method. The data set is classed as functional, organism-based. Also noted: dose 100 mg/kg. Particulars: at 100 mg/kg. An outline of the steps:
(§6)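 Mice dosed ip 40 min before intraplantar CFA; paw skin removed under terminal halothane anesthesia; proteins extracted at 100 mg tissue/mL PBS with 0.4 M NaCl, 0.05% Tween 20 and protease inhibitors; centrifuged 3000g for 10 min; supernatant IL-1β or TNF-α measured by ELISA as pg/mL; n = 6.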
Background: ELISA stands for enzyme-linked immunosorbent assay.

In data set [10] the test system is Mus musculus. The data set can be described thus: Antinociceptive activity in Swiss Webster mouse assessed as inhibition of acetic acid-induced abdominal constrictions at 25 mg/kg, ip dosed 40 mins before acetic acid injection. The data set is classed as functional, organism-based. To be noted: Abdomen. Set-up: dose 25 mg/kg. The gist of the method:
(§7)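 Male Swiss Webster mice dosed ip (5% DMSO in saline vehicle) 40 min before ip acetic acid 0.8% v/v, 10 mL/kg; writhes (abdominal contraction with hind-limb stretching) counted over 0−30 min; mean writhing score, n = 10 per group; ANOVA with Tukey.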

Data set [11] relates to Mus musculus. The data set is described as follows: Antiinflammatory activity in Swiss Webster mouse assessed as reduction in paw edema at 50 to 100 mg/kg, ip dosed 40 mins before CFA injection and measured 2 to 4 hrs post CFA stimulus. The data set is classed as functional, organism-based. The gist of the method:
(§8)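 Male Swiss Webster mice, ip pretreatment in 5% DMSO/saline 40 min before intraplantar CFA (20 μL, 1 mg/mL heat-killed M. tuberculosis). Paw volume measured by plethysmometer before and 2, 4, 6 h after CFA; edema expressed as percent increase in paw volume; n = 6 mice/group; two-way ANOVA with Bonferroni.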

Data set [12] deals with Mus musculus. The data set can be described thus: Reduction in TNFalpha level in Swiss Webster mouse 100 mg/kg, ip dosed 40 mins before CFA injection and measured 3 hrs post CFA stimulus by ELISA method. The class given is functional, organism-based. Set-up: dose 100 mg/kg. To be noted: at 100 mg/kg. The gist of the method: as §6
Data set [13] relates to Mus musculus. The data set can be described thus: Antiinflammatory activity in Swiss Webster mouse assessed as reduction in hyperalgesia at 100 mg/kg, ip dosed 40 mins before CFA injection and measured 4 to 6 hrs post CFA stimulus. Also noted: dose 100 mg/kg. The data set is classed as functional, organism-based. The gist of the method: (§9)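 Male Swiss Webster mice (22−28 g) given drug ip in 5% DMSO/saline (dexamethasone in 10% ethanol/saline) 40 min before 20 μL CFA (1 mg/mL heat-killed M. tuberculosis in paraffin oil/mannide monooleate) sc into right hind paw plantar region. Mechanical threshold by von Frey filaments, up−down method, at 2, 4 and 6 h; n = 6; two-way ANOVA with Bonferroni.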

The test system of data set [14] is Mus musculus. The data set is described as follows: Antiinflammatory activity in Swiss Webster mouse assessed as reduction in hyperalgesia at 100 mg/kg, ip dosed 40 mins before CFA injection and measured 2 hrs post CFA stimulus. The class given is functional, organism-based. Set-up: dose 100 mg/kg. The gist of the method:
as §9

The test system of data set [15] is Mus musculus. The data set is described as follows: Antinociceptive activity in Swiss Webster mouse assessed as inhibition of formalin-induced late phase pain response at 50 to 100 mg/kg, ip dosed 40 mins before formalin injection. The data set is classed as functional, organism-based. An outline of the steps:
as §5

Data set [16] has as its system Mus musculus. The data set is described as follows: Antinociceptive activity in Swiss Webster mouse assessed as increase in latency time at 100 mg/kg, ip measured after 0.5 to 2 hrs by hot plate test. The data set is classed as functional, organism-based. Set-up: dose 100 mg/kg. The gist of the method: as §4
Data set [17] deals with Mus musculus. The data set can be described thus: CNS toxicity in Swiss Webster mouse assessed as effect on motor performance at 100 mg/kg, ip after 40 mins by open field test. The class given is organism-based. Set-up: dose 100 mg/kg, route intraperitoneal. To be noted: in vivo. The gist of the method:
as §2

The subject of data set [18] is Mus musculus. The data set is described as follows: Antinociceptive activity in Swiss Webster mouse assessed as inhibition of formalin-induced early phase pain response at 50 to 100 mg/kg, ip dosed 40 mins before formalin injection. The data set is classed as functional, organism-based. An outline of the steps: as §5
The test system of data set [19] is Mus musculus. The data set can be described thus: Antinociceptive activity in Swiss Webster mouse assessed as increase in latency time at 100 mg/kg, ip measured after 0.5 hrs by hot plate test. The data set is classed as functional, organism-based. Set-up: dose 100 mg/kg. An outline of the steps: as §4
The subject of data set [20] is Mus musculus. The data set is described as follows: Antinociceptive activity in Swiss Webster mouse assessed as inhibition of formalin-induced late phase pain response at 25 to 100 mg/kg, ip dosed 40 mins before formalin injection. The class given is functional, organism-based. The gist of the method:
as §5

The subject of data set [21] is Mus musculus. The data set is described as follows: Antiinflammatory activity in Swiss Webster mouse assessed as reduction in hyperalgesia at 100 mg/kg, ip dosed 40 mins before CFA injection and measured 2 to 6 hrs post CFA stimulus. The class given is functional, organism-based. Set-up: dose 100 mg/kg. The gist of the method:
as §9

For data set [22], the system named is Mus musculus. The data set can be described thus: Antiinflammatory activity in Swiss Webster mouse assessed as reduction in paw edema at 100 mg/kg, ip dosed 40 mins before CFA injection and measured 2 to 6 hrs post CFA stimulus. The data set is classed as functional, organism-based. Also noted: dose 100 mg/kg. An outline of the steps:
as §8

For data set [23], the system named is Mus musculus. The data set is described as follows: Antinociceptive activity in Swiss Webster mouse assessed as inhibition of acetic acid-induced abdominal constrictions at 25 to 100 mg/kg, ip dosed 40 mins before acetic acid injection. Particulars: Abdomen. The class given is functional, organism-based. The gist of the method: as §7

SMILES strings stand for the structures. The source made the active and inactive calls.

As to `CN1C(=O)CN=C(c2ccccc2)c2cc(Cl)ccc21` [DIAZEPAM], the Activity result with Mus musculus [1] and in the data set with Mus musculus [2] was “Toxic” each time.
Take `CN1CC[C@]23c4c5ccc(O)c4O[C@H]2[C@@H](O)C=C[C@H]3[C@H]1C5`: the result with Mus musculus [3] and in the data set on Mus musculus [4] was Active. Also, the inhibition result in the data set on Mus musculus [5] and with Mus musculus [6] was “Active” throughout.
As to `C[C@@]12C[C@H]3OC(=O)[C@@H]1CO[C@]14O[C@]5([C@H]2C1=O)[C@@](O)(CC[C@H]1[C@H]4C[C@H]2O[C@]24CC=CC(=O)[C@]14C)C(=O)O[C@@]35C` [PHYSALIN F], the result in the data set with Mus musculus [7] and in the data set on Mus musculus [16] was Active. Moreover, the Activity entry in the data set on Mus musculus [8] and with Mus musculus [17] was “Non-toxic” throughout. For the same molecule, the inhibition entry in the data set with Mus musculus [9] and with Mus musculus [13] was “inactive” in each case. Besides, the inhibition entry in the data set on Mus musculus [10], in the data set on Mus musculus [11], in the data set on Mus musculus [12], in the data set on Mus musculus [14], in the data set with Mus musculus [15] and in the data set with Mus musculus [18] was “Active” each time.
Take `C[C@@]12C[C@H]3OC(=O)[C@@H]1CO[C@@]14O[C@]5([C@H]2C1=O)[C@@](O)(CC[C@H]1[C@H]4C[C@@H](O)[C@@]2(O)CC=CC(=O)[C@]12C)C(=O)O[C@@]35C` [PHYSALIN D]: the result in the data set on Mus musculus [19] was Active. Moreover, the inhibition result with Mus musculus [20] was “Active”. Further, the Activity result in the data set with Mus musculus [8] and in the data set with Mus musculus [17] was “Non-toxic” throughout. For the same molecule, the inhibition result in the data set on Mus musculus [21] and in the data set with Mus musculus [22] was “inactive” each time. Moreover, the inhibition entry in the data set with Mus musculus [23] was “Dose-dependent effect”.
